Data taken from PubChem BioAssay.
Active and inactive are the calls of the source.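 Rule for the calls, unless noted: active = inhibition above 20% together with a positive visual image hit; inconclusive = visual image hit but inhibition not above 20%; inactive = no visual image hit.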

Columns and labels:
[1] = inhibitors of TNFa-induced NFkB p65 translocation, primary screen, imaging, HUVEC, MLSMR starter and 10KST1 sets (AID 438); details: HUVEC TNFa-induced p65 nuclear translocation; cell count: measured here: nuclei count (cytotoxicity indicator), at 2.08 µM; inhibition: at 2 µM, stronger effect = higher value, 0% TNFa-plus-vehicle, 100% no-TNFa wells;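 note: compound added about 3h40 before a 20 min TNFalpha stimulation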;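 for inhibition: signal is the nuclear over cytoplasmic p65 intensity ratio per well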
[2] = reduction of polyQ htt aggregates in cells – imaging, exon1htt(103Q)mCFP cells, high-content imaging, primary screen (AID 483;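 active = visual image review flags a hit and inhibition of aggregation exceeds 20%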;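 note: compound exposure lasted 3 days before fixation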;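 for nuclei count: percent of the per-plate median nuclei count of sample wells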); details: exon1htt(103Q)mCFP cell line, aggregate imaging, at 2 µM; inhibition of aggregation: stronger effect = higher value; nuclei count: measured here: cell count, toxicity
[3] = endothelial E-selectin expression blockers – imaging, HUVEC, immunofluorescence, MLSMR starter and 10KST1 sets, primary screen (AID 487;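 active = visually confirmed hit in the image check and inhibition above 20%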;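 for inhibition: signal is fraction of cell area covered by stained E-selectin grains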;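 for nuclei count: 100% = median nuclei count of all wells on the same plate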); details: HUVEC TNFalpha-induced E-selectin immunofluorescence imaging, at 2 µM; inhibition: stronger effect = higher value; nuclei count: measured here: cell number, toxicity
[4] = target: Voltage-gated potassium channel subunit beta-2 (Rattus norvegicus) (UniProt P62483); assay: inhibitors of rat Kvbeta2 reductase activity – biochemical, NADPH fluorescence, primary screen (AID 622;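 active = fluorescence slope higher than the sample average by over 3 SD, cut at about -0.22 in these data, passing the limit was not always enough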;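 note: slope of raw intensity against log time taken from 70 to 1610 s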); details: recombinant KvBeta, 4-cyanobenzaldehyde reduction, at 10 µM, stronger effect = higher value
[5] = target: Voltage-gated potassium channel subunit beta-2 (Rattus norvegicus) (UniProt P62483); assay: enhancers of rat Kvbeta2 NADPH turnover – biochemical, NADPH fluorescence, primary screen (AID 623;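 active = NADPH fluorescence slope more negative than the mean of all samples by about 3 SD, 99.7% confidence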;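 note: fluorescence intensity change per second fitted from 20 to 320 s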); details: Recombinant KvBeta, NADPH fluorescence decrease slope, 10 min; at 10 µM; stronger effect = lower value
[6] = target: Alpha-2C adrenergic receptor (Homo sapiens) (UniProt P18825); assay: compounds altering alpha2C-coupled GIRK flux – cell-based, HEK293 alpha2C/GIRK1/2, thallium flux, primary screen (AID 624;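 active = fluorescence slope after compound addition differing from the mean of all screened samples at 99.7% confidence, in either direction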;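 note: slope of fluorescence ratio to pre-addition baseline per second over 15 to 24 s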); details: thallium flux BTC fluorescence, at 10 µM, actives lie on both sides
[7] = inhibitors of larval lipid processing in zebrafish, primary screen, whole organism, PED6 fluorescence, gall bladder and intestine (AID 686;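 active = a full or partial loss of lipid-probe fluorescence in the fish gall bladder, intestine or both, judged by eye; inactive = no fluorescence loss, or compound toxic to the fish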;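 note: larvae 5 to 7 days old with five fish per well; signal comes from phospholipase A2 cleavage of quenched PED6 carried via bile; overnight exposure to compound and PED6 before scoring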); details: Zebrafish larvae PED6 lipid processing, fluorescence scoring; screened at 20 µM (by protocol)
Procedure, shortened: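 system = live zebrafish larvae aged 5-7 days, whole organism | probe or stimulus = ingested quenched lipid PED6 at 100 nM | doses = 20 µM single dose | timing = overnight exposure | detection = fluorescence microscopy with visual scoring of gall bladder and intestine | read-out = visual per-well fluorescence inhibition score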

[8] = blockers of RIG-like receptor reporter activation – cell-based, Sendai virus stimulus, luciferase, 10K MLSCN set, TLR/RLR signaling modifier project, primary screen (AID 602276;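 active = inhibition at or above 50% at 10 µM; inactive = inhibition below 50%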;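 note: firefly luciferase from ISG56 promoter only with Renilla not read in this screen; 0% = Sendai virus plus DMSO and 100% = medium plus DMSO without virus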); details: HEK293 RL24 IRF3 luciferase reporter, at 10 µM, stronger effect = higher value
[9] = TLR3 IRF3 reporter activation blockers – cell-based, poly I:C stimulus, luciferase, 10K MLSCN set, primary screen (AID 602277;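 active = inhibition of the reporter signal at or above 50%; inactive = inhibition below 50%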); details: HEK293-TLR3 RL24 IRF3 luciferase reporter, at 10 µM, stronger effect = higher value

Sequence of Voltage-gated potassium channel subunit beta-2 (Rattus norvegicus) (P62483 whole entry, looked up): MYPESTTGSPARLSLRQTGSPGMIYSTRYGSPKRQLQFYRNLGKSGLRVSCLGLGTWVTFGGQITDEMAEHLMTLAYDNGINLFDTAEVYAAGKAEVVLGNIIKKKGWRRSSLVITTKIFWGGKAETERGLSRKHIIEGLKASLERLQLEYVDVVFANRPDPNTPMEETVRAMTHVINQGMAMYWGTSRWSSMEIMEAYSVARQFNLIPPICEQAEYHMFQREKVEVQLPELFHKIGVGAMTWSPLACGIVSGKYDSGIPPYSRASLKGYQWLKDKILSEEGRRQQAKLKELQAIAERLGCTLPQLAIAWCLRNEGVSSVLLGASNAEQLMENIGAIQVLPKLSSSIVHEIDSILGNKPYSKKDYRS
Sequence of Alpha-2C adrenergic receptor (Homo sapiens) (P18825 whole entry, looked up): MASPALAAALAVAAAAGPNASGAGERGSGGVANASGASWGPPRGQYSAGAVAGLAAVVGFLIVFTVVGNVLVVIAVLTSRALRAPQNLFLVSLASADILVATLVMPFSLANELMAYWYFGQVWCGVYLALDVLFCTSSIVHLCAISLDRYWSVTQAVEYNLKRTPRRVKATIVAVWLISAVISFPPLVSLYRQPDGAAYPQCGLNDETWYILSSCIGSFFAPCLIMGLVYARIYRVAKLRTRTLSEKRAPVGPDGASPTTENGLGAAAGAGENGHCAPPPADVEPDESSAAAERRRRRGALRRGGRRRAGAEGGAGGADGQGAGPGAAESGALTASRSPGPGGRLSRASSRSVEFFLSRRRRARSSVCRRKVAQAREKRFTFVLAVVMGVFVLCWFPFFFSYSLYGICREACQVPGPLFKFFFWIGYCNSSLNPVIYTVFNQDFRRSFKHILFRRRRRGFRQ

| Compound | cell count [1] | inhibition [1] | inhibition of aggregation [2] | nuclei count [2] | inhibition [3] | nuclei count [3] | fluorescence slope [4] | NADPH fluorescence slope [5] | slope [6] | outcome [7] | inhibition [8] | inhibition [9] |
| --- | --- | --- | --- | --- | --- | --- | --- | --- | --- | --- | --- | --- |
| COC(=O)CCN(C(=O)c1ccc2c(c1)OCO2)c1ccccn1 | 730 | 2.9% (inactive) | -10.6% (inactive) | 98.2% | -0.1% (inactive) | 89.7% | -0.4 (inactive) | -4.5e-06 (inactive) | 0.00511 (inactive) | inactive | 17.3% (inactive) | 18% (inactive) |
| CC(C)Cn1c2c(c(O)c(C(=O)Nc3ncccc3O)c1=O)CCCC2 | 576 | -5.9% (inactive) | 9.6% (inactive) | 99.1% | 26.1% (inactive) | 105% | -0.38 (inactive) | -6.5e-05 (inactive) | 0.00432 (inactive) | inactive | 8.02% (inactive) | 10.1% (inactive) |
| COC(=O)c1[nH]c2ccc(C)cc2c1NC(=O)CN1CCCC(C)(C)C1 | 422 | 7.3% (inactive) | -2.1% (inactive) | 101% | -330% (inactive) | 107% | -0.37 (inactive) | -2.6e-05 (inactive) | 0.00452 (inactive) | inactive | 8.28% (inactive) | 18% (inactive) |
| O=C(COC(=O)c1ccccc1C(=O)c1ccccc1)c1ccco1 | 327 | 7.4% (inactive) | -2.3% (inactive) | 89.2% | 4% (inactive) | 113% | -0.501 (inactive) | 2.4e-06 (inactive) | 0.00441 (inactive) | inactive | -5.98% (inactive) | 2.21% (inactive) |
| Cc1cc(NC(=O)C(C)(C)C)no1 | 507 | -8.7% (inactive) | -18% (inactive) | 118% | -50.6% (inactive) | 124% | -0.29 (inactive) | -1.1e-05 (inactive) | 0.005 (inactive) | inactive | 16.1% (inactive) | 20.8% (inactive) |
| CCCc1cc(N2CCCC2)n2nc(C)c(-c3ccccc3)c2n1 | 531 | -11% (inactive) | -13.4% (inactive) | 112% | -22.9% (inactive) | 122% | -0.118 (inactive) | 9.3e-07 (inactive) | 0.00457 (inactive) | inactive | 14% (inactive) | -0.253% (inactive) |
| FC(F)Oc1cccc2cccnc12 | 538 | -5.8% (inactive) | -5.4% (inactive) | 103% | 67.2% (active) | 82.3% | -0.345 (inactive) | -1.3e-05 (inactive) | 0.00451 (inactive) | inactive | 10.2% (inactive) | 9.81% (inactive) |
| Cn1c(=O)[nH]c(=O)c2c1nc(Br)n2CCCSc1nc2ccccc2o1 | 588 | -2.9% (inactive) | -18.5% (inactive) | 112% | -8.4% (inactive) | 100% | -0.352 (inactive) | -6.5e-05 (inactive) | 0.00502 (inactive) | inactive | 17.2% (inactive) | 9.4% (inactive) |
| CCc1ccccc1N1C(=O)C2CC(C)=C(C)CC2C1=O (centres undefined) | 500 | 5.5% (inactive) | 18.2% (inactive) | 92.1% | -355% (inactive) | 124% | -0.368 (inactive) | -5.9e-05 (inactive) | 0.00511 (inactive) | inactive | 10.5% (inactive) | 4.14% (inactive) |
| CN/C=C1\C(=O)C(C)(C)Oc2ccc3ccc(=O)oc3c21 | 544 | -12.4% (inactive) | -24.8% (inactive) | 101% | -38.4% (inactive) | 129% | -0.384 (inactive) | -2.1e-05 (inactive) | 0.00506 (inactive) | inactive | 8.59% (inactive) | 8.49% (inactive) |
| COC(=O)C1=C(C)Nc2ncnn2C1c1ccco1 (centres undefined) | 303 | -4.2% (inactive) | -6.6% (inactive) | 100% | 5.2% (inactive) | 93.9% | -0.432 (inactive) | -6e-05 (inactive) | 0.00405 (inactive) | inactive | 15.5% (inactive) | 16.5% (inactive) |
| Cn1c(=O)c2c(nc(NCCCO)n2Cc2cccc(Br)c2)n(C)c1=O | 705 | -1.8% (inactive) | 1.7% (inactive) | 108% | 25.3% (inactive) | 92.8% | -0.349 (inactive) | -4.6e-05 (inactive) | 0.00493 (inactive) | inactive | 14.9% (inactive) | 14.1% (inactive) |
| Cc1cc(C(=O)COC(=O)c2n[nH]c3ccccc23)c(C)n1C | 377 | 2.6% (inactive) | -0.6% (inactive) | 86.6% | 12.4% (inactive) | 96.7% | -0.445 (inactive) | -1.8e-05 (inactive) | 0.00398 (inactive) | inactive | 5.43% (inactive) | -24.2% (inactive) |
| CCN(CC(=O)Nc1ccc2c(c1)OCCO2)Cc1cc(=O)oc2cc(C)c(C)cc12 | 337 | -9.6% (inactive) | 8.8% (inactive) | 96.4% | -2.6% (inactive) | 119% | -0.474 (inactive) | -3.1e-05 (inactive) | 0.00545 (inactive) | inactive | 25.7% (inactive) | 16.9% (inactive) |
| COc1cccc(NC(=O)N(CCCN2CCOCC2)C(C)c2cc3cccc(OC)c3o2)c1 (centres undefined) | 863 | 5% (inactive) | -3.4% (inactive) | 106% | -93.2% (inactive) | 132% | -0.433 (inactive) | -6.3e-05 (inactive) | 0.00436 (inactive) | inactive | 16.5% (inactive) | 34.8% (inactive) |
| CS(=O)(=O)N(CC(=O)N1CCCCCC1)c1ccc(Br)cc1 | 485 | -38.8% (inactive) | 20.1% (inactive) | 81.6% | 13.3% (inactive) | 95.6% | -0.353 (inactive) | -5.4e-05 (inactive) | 0.00619 (inactive) | inactive | 15.8% (inactive) | 16% (inactive) |
| CCCCCCC(c1c(C)n(C)n(-c2ccccc2)c1=O)c1c(C)n(C)n(-c2ccccc2)c1=O | 272 | -12.6% (inactive) | 21% (inactive) | 59.4% | -39.4% (inactive) | 102% | -0.407 (inactive) | -5e-05 (inactive) | 0.00514 (inactive) | inactive | 7.89% (inactive) | 7.24% (inactive) |
| CCc1nnc(NC(=O)CSc2nc(-c3ccc(OC)cc3)ns2)s1 | 203 | -10.4% (inactive) | -17.4% (inactive) | 82% | -32.2% (inactive) | 98.7% | -0.408 (inactive) | 3.8e-06 (inactive) | 0.00688 (inactive) | inactive | -36.8% (inactive) | -50.2% (inactive) |
| Cc1sc2ncnc(Oc3ccc(-n4ccnc4)cc3)c2c1C | 377 | -13.2% (inactive) | -1% (inactive) | 109% | -56.2% (inactive) | 140% | -0.382 (inactive) | 7e-06 (inactive) | 0.00491 (inactive) | inactive | -6.33% (inactive) | -14.4% (inactive) |
| COc1ccccc1N(CC(=O)NC1CCCC1)C(=O)CCC(=O)Nc1cc(C)on1 | 566 | -8.6% (inactive) | 10.8% (inactive) | 96.8% | -29.3% (inactive) | 102% | -0.408 (inactive) | -5.9e-05 (inactive) | 0.00447 (inactive) | inactive | -11.8% (inactive) | -11.2% (inactive) |
| CCN1C(=O)/C(=C/N(C)c2ccccc2)OC1=S | 592 | -12.2% (inactive) | 12.1% (inactive) | 84.4% | 34.8% (inactive) | 93.7% | -0.469 (inactive) | -5.3e-05 (inactive) | 0.00485 (inactive) | inactive | -11.5% (inactive) | -64.8% (inactive) |
| CCOc1nc(-c2ccccc2O)nc2ccccc12 | 716 | -3.1% (inactive) | -11.6% (inactive) | 104% | -148% (inactive) | 116% | -0.437 (inactive) | -2.5e-05 (inactive) | 0.00628 (inactive) | inactive | 6.19% (inactive) | 9.49% (inactive) |
| CCOC(=O)c1ccc2[nH]c3c(c2c1)CCCCC3=O | 681 | -11% (inactive) | -12.9% (inactive) | 106% | 32% (inactive) | 96.5% | -0.389 (inactive) | -5.3e-05 (inactive) | 0.00399 (inactive) | inactive | -36.8% (inactive) | -77.8% (inactive) |
| CC12CN3CCN(CC(C3)C1(O)CN1CCCCC1)C2 (centres undefined) | 305 | 1.7% (inactive) | -16.8% (inactive) | 111% | -66.3% (inactive) | 121% | -0.347 (inactive) | -5.6e-05 (inactive) | 0.00521 (inactive) | inactive | 10.7% (inactive) | 35.8% (inactive) |
| CCOC(=O)Nc1ccc2c(c1)N(C(=O)CCN1CCOCC1)c1ccccc1S2 | 313 | -2.1% (inactive) | 32.1% (inactive) | 100% | 3% (inactive) | 104% | -0.37 (inactive) | -6.8e-05 (inactive) | 0.00608 (inactive) | inactive | 6.28% (inactive) | 18.1% (inactive) |
| O=C(NCCCN1CCN(Cc2ccccc2)CC1)C1CCN(c2nnc(-n3cccc3)s2)CC1 | 336 | -11.8% (inactive) | -22.5% (inactive) | 103% | -119% (inactive) | 126% | -0.393 (inactive) | -5e-05 (inactive) | 0.00457 (inactive) | inactive | -19.7% (inactive) | -72% (inactive) |
| c1ccc2c(-c3nc(-c4ccncc4)no3)cccc2c1 | 313 | -1.1% (inactive) | -4.5% (inactive) | 88.4% | -210% (inactive) | 118% | -0.442 (inactive) | -3.1e-05 (inactive) | 0.00497 (inactive) | inactive | -14.2% (inactive) | -43.8% (inactive) |
